Test [1] deals with T1, MLL1 SET domain (Homo sapiens, UniProt Q03164). Kind of test: FL-NAH fluorescence polarization saturation binding, isolated SET domain. The conditions noted are these: SET Only. In outline:
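The isolated MLL1 SET domain was titrated in increasing concentrations against 50 nM fluorescein-azaadenosylhomocysteine probe. Buffer was 20 mM Tris pH 8.0, 0.01% Triton X-100, 5 mM DTT. Incubation was 30 min at ambient temperature. FP was read at ex 485/em 528 nm. Kd and ΔFPmax came from nonlinear least-squares single-site saturation fit of ΔFP. Mean ± SD, three independent experiments.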
A general note: In fluorescence polarisation assays a small probe gives low polarisation when free and higher when bound to something large.

The target of test [2] is T1, MLL1 SET domain. Put plainly: saturation-transfer difference. Format: binding. The note with it: Supplementary Figure 2.
Test [3] has as its target T2, trimeric MLL1 complex (MLL1, RbBP5 and WDR5) (Homo sapiens, UniProt Q03164). Put plainly: FL-NAH fluorescence polarization saturation binding, trimeric complex.
Test [4] addresses T1, MLL1 SET domain. Put plainly: differential static light scattering. Format: binding. The conditions noted are these: Supplementary Figure 3.
For test [5], the target named is T3, pentameric MLL1 complex (Homo sapiens, UniProt Q03164). Put plainly: FL-NAH fluorescence polarization saturation binding, pentameric complex.
Test [6] concerns the target T4, tetrameric MLL1 complex (Homo sapiens, UniProt Q03164). Kind of test: FL-NAH fluorescence polarization saturation binding, tetrameric complex.
The target in test [7] is T2, trimeric MLL1 complex (MLL1, RbBP5 and WDR5). Kind of test: FL-NAH displacement FP assay, trimeric complex. Format: binding. The note with it: for Hill Slope: Trimeric complex, FL-NAH displacement curve.
Test [8] addresses T1, MLL1 SET domain. Put plainly: FL-NAH displacement FP assay, isolated SET domain. Format: binding. The conditions noted are these: for Hill Slope: SET Only, FL-NAH displacement curve.
The target of test [9] is T3, pentameric MLL1 complex. Put plainly: FL-NAH displacement FP assay, pentameric complex. Format: binding. The conditions noted are these: for Hill Slope: Pentameric complex, FL-NAH displacement curve.
The target of test [10] is T4, tetrameric MLL1 complex. Kind of test: FL-NAH displacement FP assay, tetrameric complex. Format: binding. The note with it: for Hill Slope: Tetrameric complex, FL-NAH displacement curve. The method in brief: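 The tetrameric MLL1 complex was diluted to its own Kd (probe) concentration. It was then incubated 30 min at ambient temperature with 50 nM fluorescein-azaadenosylhomocysteine probe and increasing concentrations of test compound. Buffer was 20 mM Tris pH 8.0, 0.01% Triton X-100, 5 mM DTT. FP was read at ex 485/em 528 nm, in mP. Kdisp and Hill coefficient came from nonlinear least-squares sigmoidal fit. Mean ± SD, ≥3 independent experiments.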

Setting [11] is: polarization expressed in mP (methods).

Broadly, the Kd is the equilibrium constant for the complex coming apart. Read a high Kd as weaker binding. In general, IC50 refers to the concentration that gives 50% inhibition. The low end stands for higher potency, the high end for lower potency.

Molecules are shown by their SMILES.

T4 sequence (Q03164 3829-3945): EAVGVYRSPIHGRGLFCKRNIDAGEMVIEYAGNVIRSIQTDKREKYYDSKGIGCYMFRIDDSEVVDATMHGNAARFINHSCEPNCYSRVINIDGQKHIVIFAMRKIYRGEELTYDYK
T4 sequence (Q15291 whole entry, further chain): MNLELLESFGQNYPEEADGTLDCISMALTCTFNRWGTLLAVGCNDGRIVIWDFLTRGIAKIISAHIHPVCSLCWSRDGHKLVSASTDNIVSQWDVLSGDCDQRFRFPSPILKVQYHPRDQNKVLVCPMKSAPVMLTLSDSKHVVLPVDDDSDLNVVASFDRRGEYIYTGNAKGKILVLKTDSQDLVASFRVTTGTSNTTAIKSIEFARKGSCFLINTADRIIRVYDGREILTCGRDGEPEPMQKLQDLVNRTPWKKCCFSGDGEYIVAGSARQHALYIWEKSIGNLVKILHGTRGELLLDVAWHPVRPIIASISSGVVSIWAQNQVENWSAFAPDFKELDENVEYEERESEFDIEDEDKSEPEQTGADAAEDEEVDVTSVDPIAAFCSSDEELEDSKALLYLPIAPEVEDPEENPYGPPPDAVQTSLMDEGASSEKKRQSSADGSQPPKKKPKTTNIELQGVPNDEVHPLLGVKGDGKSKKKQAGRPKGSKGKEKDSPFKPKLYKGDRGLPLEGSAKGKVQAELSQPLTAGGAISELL
T4 sequence (Q9UBL3 whole entry, further chain): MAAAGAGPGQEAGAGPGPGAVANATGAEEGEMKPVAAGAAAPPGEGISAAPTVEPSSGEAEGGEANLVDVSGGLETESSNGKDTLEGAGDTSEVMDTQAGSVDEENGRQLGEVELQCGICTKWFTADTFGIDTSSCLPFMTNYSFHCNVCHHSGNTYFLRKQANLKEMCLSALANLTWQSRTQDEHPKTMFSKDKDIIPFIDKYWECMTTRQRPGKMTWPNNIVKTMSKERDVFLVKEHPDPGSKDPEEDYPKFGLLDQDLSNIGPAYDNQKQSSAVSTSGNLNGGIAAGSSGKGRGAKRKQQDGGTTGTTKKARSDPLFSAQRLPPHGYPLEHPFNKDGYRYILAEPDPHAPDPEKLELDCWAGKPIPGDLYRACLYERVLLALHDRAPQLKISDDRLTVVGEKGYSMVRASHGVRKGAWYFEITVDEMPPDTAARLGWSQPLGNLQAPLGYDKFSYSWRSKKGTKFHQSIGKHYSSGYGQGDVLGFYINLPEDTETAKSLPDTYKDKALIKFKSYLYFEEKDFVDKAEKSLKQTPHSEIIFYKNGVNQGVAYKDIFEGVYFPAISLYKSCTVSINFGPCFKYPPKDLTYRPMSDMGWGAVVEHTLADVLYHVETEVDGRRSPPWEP
T1 sequence (Q03164 3829-3945 limits assumed): as the sequence (Q03164 3829-3945) above

For `Nc1ncnc2c1ncn2[C@@H]1O[C@H](CN(CC[C@H](N)C(=O)O)Cc2cn(CCNC(=O)c3ccc4c(c3)C(=O)OC43c4ccc(O)cc4Oc4cc(O)ccc43)nn2)[C@@H](O)[C@H]1O` [FL-NAH, fluorescein linked with N-adenosylhomocysteine], the Kd was 1000 ± 100 nM on MLL1 SET domain [1] (50 nM FL-NAH, FP after 30 min); 7000 ± 3000 nM in test [3] (50 nM FL-NAH, FP after 30 min); 200 ± 30 nM at pentameric MLL1 complex [5] (50 nM FL-NAH, FP after 30 min); 1400 ± 400 nM at tetrameric MLL1 complex [6] (50 nM FL-NAH, FP after 30 min). Also, the ΔFPmax at MLL1 SET domain [1] (setting [11]) is 240 ± 3; in test [3] (setting [11]), 260 ± 40; at pentameric MLL1 complex [5] (setting [11]), 270 ± 20; on tetrameric MLL1 complex [6] (setting [11]), 300 ± 30. Also, the “binding to MLL1 SET domain alone by STD NMR” value on MLL1 SET domain [2] was “confirmed”. The “binding to MLL1 SET domain alone by differential static light scattering” value on MLL1 SET domain [4] is “confirmed”.
As to `Nc1ncnc2c1ncn2[C@@H]1O[C@H](CSCC[C@H](N)C(=O)O)[C@@H](O)[C@H]1O` [SAH], the “Hill Slope” value in test [7] is −1.5 ± 0.3; on MLL1 SET domain [8], −0.9 ± 0.2; at pentameric MLL1 complex [9], −1.4 ± 0.3; at tetrameric MLL1 complex [10] it was −1.9 ± 0.1. Also, the “increase in potency of FL-NAH displacement, pentameric complex relative to the isolated SET domain” value on pentameric MLL1 complex [9] (pentameric vs isolated SET domain) turned out to be 20 fold.
As to `Nc1ncnc2c1ncn2[C@@H]1O[C@H](C[C@@H](N)CC[C@H](N)C(=O)O)[C@@H](O)[C@H]1O` [Sinefungin, sinefungin], the IC50 is 10000 ± 2500 nM in [7], 9000 ± 200 nM on MLL1 SET domain [8], 500 ± 100 nM on pentameric MLL1 complex [9] and 2000 ± 200 nM at tetrameric MLL1 complex [10]. Also, the “Hill Slope” value in [7] was −1.1 ± 0.3; at MLL1 SET domain [8], −0.9 ± 0.1; at pentameric MLL1 complex [9], −1.1 ± 0.3; at tetrameric MLL1 complex [10], −1.2 ± 0.1.
As to `C[S+](CC[C@H](N)C(=O)[O-])C[C@H]1O[C@@H](n2cnc3c(N)ncnc32)[C@H](O)[C@@H]1O` (stereo partly shown) [SAM, S-adenosylmethionine], the IC50 is 7000 ± 1000 nM in test [7], 14000 ± 2000 nM at MLL1 SET domain [8], 1000 ± 200 nM on pentameric MLL1 complex [9] and 1000 ± 100 nM on tetrameric MLL1 complex [10]. In addition, the “Hill Slope” value in test [7] is listed as −1.6 ± 0.4; at MLL1 SET domain [8], −1.2 ± 0.1; at pentameric MLL1 complex [9], −1.6 ± 0.3; on tetrameric MLL1 complex [10], −1.7 ± 0.2.

The values above are taken from paper PMC4689628 (Organic & biomolecular chemistry, 2016).
